Compound activity deposited in PubChem BioAssay by Broad Institute.
Most compounds without a hit are left out; they make up all but 2.9% or so of the library.
Cneo AK release – Cryptococcus neoformans cell lysis inducers, primary screen, AK release luminescence, single concentration; C. neoformans lysis, adenylate kinase release luminescence, 4 h; normalised: neutral wells 0, clomiphene wells 100; lysis activity, % at 15 µM; 360,000 compounds, 0.2% hits; AID 651654, 2012;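 active = mean lysis activity across replicates of at least 80%, whatever share of replicates individually reach that level; inactive = mean lysis activity below 80%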
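Material – log-phase Cryptococcus neoformans yeast cells · Input – 5 × 10^6 yeast cells/mL · Medium – fresh YPD growth medium · Doses – single compound concentration per well · Timing – static 4 h at 37 °C with compound, 1 h detection · Detection – adenylate kinase release luminescence · Read-out – signal increase indicating cell lysis · Control set – Clomiphene as positive lysis control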
Vif inh – HIV Vif self-association inhibitors, primary screen, imaging, HEK293T, single point | HEK293T cells, Vif self-association by quenched fluorescence, 24 h | inhibition, % at 7.49 µM | 340,000 compounds, 0.35% hits; in the data active = inhibition above about 50%, passing the limit was not always enough
PglD inh – C. jejuni PglD acetyltransferase inhibitors, primary screen, biochemical, DTNB colorimetric, single point. inhibition, % at 12.5 µM. 360,000 compounds, 0.098% hits. purified PglD enzyme, DTNB colorimetric CoA detection. UDP-N-acetylbacillosamine N-acetyltransferase PglD (Campylobacter jejuni); in the data active = inhibition above about 16%, passing the limit was not always enough
FGF22 binding – binders of human FGF22 protein, primary screen, FGF22 synaptogenesis inhibitor project, biophysical, thermal shift, single point | Fibroblast growth factor 22 (Homo sapiens), Q9HCT0 | recombinant FGF22 thermal shift, SYPRO orange fluorescence; percent of sucrose octasulfate shift, DMSO zero | activity (Tm shift, normalised), % at 9.99 µM | 340,000 compounds, 1.5% hits | AID 651658, 2012;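 active = mean Tm shift, scaled 0 neutral to 100 positive control, at about 1.3% or above, every replicate too, limit read from the data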
Target sequence (Q9HCT0 whole entry, looked up): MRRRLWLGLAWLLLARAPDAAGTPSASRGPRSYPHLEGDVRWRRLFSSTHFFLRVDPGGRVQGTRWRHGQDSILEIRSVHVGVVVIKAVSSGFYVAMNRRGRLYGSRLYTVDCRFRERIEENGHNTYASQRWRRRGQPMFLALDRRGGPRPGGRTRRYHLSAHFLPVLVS
Ecoli rRNA inh – reduced GFP signal of wild-type E. coli, primary screen, bacterial rRNA inhibitor project, GFP/RFP fluorescence, OD600, single point; E. coli WT GFP vs humanized-ribosome RFP mutants, 24 h; hits give low values; DMSO median 0, no signal -100; GFP signal change (wild-type ribosome), % (test concentration not listed); 350,000 compounds, 1.6% hits; AID 720706, 2013;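 active = significant combined selectivity score with lowered wild-type GFP, culture density cut under 30%, mutant RFP and density less affected; inactive = any of these conditions unmet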
PGC1a acetyl inh – inhibitors of PGC1a acetylation signal, primary screen, cell-based, U2OS, AlphaScreen, inhibitor mode. 350,000 compounds, 0.17% hits. AID 651687, 2012. inhibition, % at 15.6 µM. AlphaScreen anti-acetyl-lysine; with virally co-expressed GCN5 acetyltransferase;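 active = every replicate shows inhibition of at least 40%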
Hits are given with their value; . = inactive; ? = inconclusive; / = no result shown.

SMILES | Cneo AK release | Vif inh | PglD inh | FGF22 binding | Ecoli rRNA inh | PGC1a acetyl inh
COc1ccccc1NC(=O)c1ccc(NC(=O)CN(C)Cc2ccccc2F)cc1 | / | . | / | 43 | . | /
C=CCNS(=O)(=O)c1cccc(C(C)=O)c1 | / | . | / | / | / | /
CN(C)S(=O)(=O)c1ccc(NC(=O)CN2CCC(Cc3ccccc3)CC2)cc1 | . | . | . | 44 | . | .
O=C1O[C@H](c2ccccc2)[C@H](c2ccccc2)N2[C@H]1[C@@H](C(=O)N1CCCCCCC1)[C@]1(C(=O)Nc3ccc(C#CC4=CCCCC4)cc31)[C@H]2c1ccccc1OCCO | . | / | . | . | / | /
CN1c2ccc(Br)cc2[C@@H]2[C@@H](CCN2S(=O)(=O)c2cccc(F)c2)[C@H]1CO | . | / | . | . | . | .
Nc1nonc1-c1nc2ccccc2n1CC(=O)NC1CCCC1 | . | 50 | . | / | / | .
O=C(CN1C(=O)C2C3C=CC(C4CC34)C2C1=O)Nc1cnc2ccccc2c1 (stereo not drawn) | / | . | / | 44 | . | /
O=C(C[N+]1(CC#Cc2ccccc2)CCOCC1)c1ccccc1 | / | . | / | . | . | /
Cc1noc(C)c1S(=O)(=O)Nc1ccc2c(c1)C(=O)N([C@@H](C)CO)C[C@H](C)[C@H](CN(C)S(C)(=O)=O)O2 | . | / | . | . | . | .
COc1ccc(Nc2nc(Cl)nc(Nc3ccc(OC)cc3)n2)cc1 | / | . | / | 43 | . | /
O=C(Oc1c(Br)cc([N+](=O)[O-])cc1Br)c1cccnc1 | / | . | / | 43.6 | . | .
O=C(C[C@@H]1C[C@@H]2c3cc(NC(=O)NC4CCCCC4)ccc3O[C@@H]2[C@@H](CO)O1)NCc1cccnc1 | . | / | 54 | . | . | .
O=C(/C=C/c1ccccc1O)c1ccccc1 | . | . | . | . | -19.4 | .
O=Nc1c(-c2ccccc2)cc2ccccn12 | . | . | . | 43 | . | /
C/C=C/c1ccc([C@@H]2[C@@H](CO)N(CCC(F)(F)F)C23CN(C(C)=O)C3)cc1 | / | / | / | . | . | .
CCC(=O)c1ccc(OCc2ccc(C(=O)OC)cc2)cc1 | . | . | . | 44 | . | /
CNC[C@H]1Oc2c(NS(=O)(=O)c3ccc(OC)cc3)cccc2C(=O)N([C@H](C)CO)C[C@@H]1C | . | . | . | . | . | .
O=C(O)C[C@@H]1C[C@@H]2c3cc(NC(=O)c4ccc5c(c4)OCO5)ccc3O[C@@H]2[C@H](CO)O1 | . | / | . | . | . | .
CCCC(=O)Nc1ccc2c(c1)OC[C@@H](C)N(C)C[C@@H](C)[C@H](OC)CN(C)C2=O | / | / | / | / | . | /
C[C@@H]1CN([C@@H](C)CO)C(=O)CCCn2cc(nn2)CO[C@@H]1CN(C)C(=O)CCCN(C)C | 97 | / | . | . | . | .
O=C1C2C3C=CC(CC3)C2S(=O)(=O)C2C3C=CC(CC3)C12 (stereo not drawn) | . | / | . | 44 | . | .
O=C(Cn1cc(C(=O)c2ccco2)c2ccccc21)Nc1ccccc1F | / | . | / | . | -22 | .
CCOC(=O)c1sc(NC(=O)C2CCC2)cc1C | / | . | / | 43 | . | .
NC(=O)c1ccc(=O)n(C2OC(CO)C(O)C2O)c1 (stereo not drawn) | . | . | . | 44 | . | .
COCCNC(=O)C(=O)N/N=C(\C)CC(=O)Nc1cccnc1 | . | ? | . | 44 | . | .
SMILES | Cneo AK release | Vif inh | PglD inh | FGF22 binding | Ecoli rRNA inh | PGC1a acetyl inh
O=C1C=CCCN1C(=O)/C=C/c1cccc(C(F)(F)F)c1 | . | / | / | . | / | 78.4
CC(C)C(C(=O)NCc1ccco1)N(CC1CCCO1)C(=O)CNS(=O)(=O)c1ccccc1 (stereo not drawn) | / | . | / | 43 | . | /
C[C@H](CO)N1C[C@H](C)[C@H](CN(C)S(C)(=O)=O)Oc2c(NS(C)(=O)=O)cccc2C1=O | . | / | . | . | . | .
COCC(=O)Nc1ccc2c(c1)C(=O)N(C)C[C@@H](OC)[C@H](C)CN(Cc1ccccc1)[C@@H](C)CO2 | 112 | / | . | . | . | .
CN(CC(=O)NCCc1ccc(F)cc1)Cc1ccccc1 | . | . | . | . | . | .
COc1ccc(CN2CCN(C(=O)c3ccc(S(=O)(=O)NCc4ccco4)cc3)CC2)cc1 | . | . | . | / | . | .
Cc1cc(=O)[nH]c(/N=C(\N)Nc2ccc3c(c2)OCCO3)n1 | . | . | . | 44 | . | .
CCc1cc(C(c2ccc(F)cc2)N2CCOCC2)c(NC(=O)c2ccccc2)s1 (stereo not drawn) | . | . | . | / | / | .
COC(=O)C[C@H]1CC[C@H]2[C@@H](COc3ccc(NC(=O)Nc4ccccc4C)cc3C(=O)N2C)O1 | . | / | . | . | . | .
CNC(=O)C[C@H]1CC[C@H]2[C@@H](COc3ccc(NS(=O)(=O)c4cccc(F)c4)cc3C(=O)N2C)O1 | . | / | . | . | . | .
CCCOc1ccc(-c2cn3ccccc3n2)cc1 | / | . | / | 43 | . | /
COC(=O)c1ccc(N=Cc2c(C(F)(F)F)[nH][nH]c2=O)cc1 | / | . | / | 43.4 | / | /
O=C(Nc1ccc(N2CCOCC2)cc1N1CCOCC1)c1ccc([N+](=O)[O-])cc1 | . | . | . | / | / | .
O=C(C[C@@H]1C[C@@H]2c3cc(NC(=O)C4CCC4)ccc3O[C@@H]2[C@H](CO)O1)NCc1cccc(F)c1 | 86 | / | . | . | . | .
Clc1ccc(C2CC(c3cccs3)n3ncnc3N2)cc1 (stereo not drawn) | . | . | . | . | -41.0 | .
CCOCCCNC(=O)C1CCCN(S(=O)(=O)CC)C1 (stereo not drawn) | . | . | . | / | / | .
CCCNC(=O)N1[C@@H](CO)[C@@H](c2ccc(C3=CCCC3)cc2)[C@@H]1CNC(=O)CC | . | / | . | / | . | .
CCOC(=O)C1CCCCN1Cc1ccc(-c2ccccc2)cc1 (stereo not drawn) | . | . | . | . | -29 | .
COc1ccc(N2CCN(C(=O)CSc3nnnn3-c3ccc4c(c3)OCCO4)CC2)cc1 | / | . | / | . | -21 | /
CN(C)CC(=O)Nc1ccc2c(c1)[C@@H]1C[C@H](CC(=O)N3CCOCC3)O[C@H](CO)[C@@H]1O2 | . | / | . | . | . | .
CC(C)NC(=O)Nc1ccc2c(c1)CC(=O)N([C@@H](C)CO)C[C@@H](C)[C@H](CN(C)S(C)(=O)=O)O2 | . | / | . | / | . | .
COC(=O)c1ccc(Oc2c(C)oc3cc(OCc4cnn(-c5ccccc5)c4)ccc3c2=O)cc1 | . | . | . | / | / | .
Cc1nnc2ccc(-c3ccc(NS(=O)(=O)c4ccccc4[N+](=O)[O-])cc3)nn12 | . | 76.0 | . | . | . | .
